Measured values from different studies.
Target: Phosphatidylinositol 4,5-bisphosphate 3-kinase catalytic subunit delta isoform (PIK3CD, Homo sapiens, UniProt O00329)
Sequence (O00329 1-1044, as in one of the studies): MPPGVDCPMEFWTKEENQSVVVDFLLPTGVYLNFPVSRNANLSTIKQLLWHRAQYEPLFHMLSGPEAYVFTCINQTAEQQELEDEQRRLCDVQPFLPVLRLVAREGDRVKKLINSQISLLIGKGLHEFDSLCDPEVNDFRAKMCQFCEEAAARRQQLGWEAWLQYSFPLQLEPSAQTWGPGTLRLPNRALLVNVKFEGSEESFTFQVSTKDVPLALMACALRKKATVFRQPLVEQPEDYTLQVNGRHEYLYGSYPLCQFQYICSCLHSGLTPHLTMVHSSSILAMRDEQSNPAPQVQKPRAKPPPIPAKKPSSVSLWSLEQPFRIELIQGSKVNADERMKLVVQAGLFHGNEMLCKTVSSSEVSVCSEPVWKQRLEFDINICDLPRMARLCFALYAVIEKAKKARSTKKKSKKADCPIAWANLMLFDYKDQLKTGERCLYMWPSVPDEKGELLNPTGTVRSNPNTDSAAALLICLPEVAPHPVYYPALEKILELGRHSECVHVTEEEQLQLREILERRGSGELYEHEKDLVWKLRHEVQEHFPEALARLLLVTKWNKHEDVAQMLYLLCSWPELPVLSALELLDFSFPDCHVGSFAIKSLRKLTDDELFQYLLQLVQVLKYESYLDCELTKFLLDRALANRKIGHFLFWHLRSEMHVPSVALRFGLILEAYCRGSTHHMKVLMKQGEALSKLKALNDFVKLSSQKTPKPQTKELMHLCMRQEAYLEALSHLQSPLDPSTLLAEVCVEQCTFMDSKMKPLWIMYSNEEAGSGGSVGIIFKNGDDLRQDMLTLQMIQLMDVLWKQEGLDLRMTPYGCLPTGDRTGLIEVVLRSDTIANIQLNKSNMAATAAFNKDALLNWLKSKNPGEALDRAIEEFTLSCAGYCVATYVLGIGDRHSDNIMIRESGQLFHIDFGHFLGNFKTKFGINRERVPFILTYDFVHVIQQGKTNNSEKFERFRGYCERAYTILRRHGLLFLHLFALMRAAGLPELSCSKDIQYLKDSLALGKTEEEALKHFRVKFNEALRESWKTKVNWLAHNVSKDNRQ

Compound	assay	conditions	remaining binding [%]
O=C(c1ccc(Nc2ncc(Cl)c(-c3cc4ccccc4s3)n2)cc1)N1CCC(N2CCCC2)CC1	binding, competition with immobilised ligand	1 µM	71
C[C@H](NC(=O)c1cnc2n1[C@](C)(Cc1ccc(C#N)cc1)C(=O)N2c1cc(Cl)c(F)c(Cl)c1)C(=O)NC1(c2ccccn2)CC1	cell-free assay, competition with immobilised ligand	1 µM	95
C[C@H]1CCN(c2nccc(-c3cnn4ncccc34)n2)C1	binding	1 µM	100
COc1cnc(Nc2cccc(S(N)(=O)=O)c2)nc1N1CCN(c2ccccc2)C(=O)C1	binding, competition with immobilised ligand	1 µM	47
CN(C)c1ncc(F)c(-c2cnn3ncccc23)n1	binding	1 µM	98
C[C@@H](c1ccc(-n2cnc3c(N)ncnc32)cc1)N1CCc2nn(C)c(Cc3ccccc3)c2C1=O	binding, competition with immobilised ligand	0.1 µM	61
N[C@@H]1CCN(c2nccc(-c3cnn4ncccc34)n2)C1	binding	1 µM	100
O=C(NCC1CCOCC1)c1n[nH]cc1NC(=O)c1c(F)cccc1F	binding, competition with immobilised ligand	1 µM	87
CC1=C(C#N)[C@@H](c2ccc3[nH]nc(C)c3c2)C(C#N)=C(c2ccc(Cl)cc2)N1	cell-free assay, competition with immobilised ligand	1 µM	100
CN(C)c1nccc(-c2cnc3ncccn23)n1	binding	1 µM	50
Cc1nc(N2CC[C@@H](O)C2)ncc1-c1cc(C(F)(F)F)cc2[nH]ncc12	cell-free assay, competition with immobilised ligand	1 µM	72
CN(c1nccc(-c2cnn3ncccc23)n1)C1CC1	binding	1 µM	100
O=C(NCCCN1CCOCC1)c1ccc(Nc2nccc(-c3cc4ccccc4s3)n2)cc1	binding, competition with immobilised ligand	1 µM	56
CSc1cccnc1N1CCN(Cc2nc3ccccc3[nH]2)CC1	cell-free assay, competition with immobilised ligand	1 µM	100
CN(C)c1nccc(-c2cnn3ncccc23)n1	binding	1 µM	85
COc1cnc(Nc2cccc(S(N)(=O)=O)c2)nc1N1CCN(c2ccccc2)CC1	binding, competition with immobilised ligand	1 µM	81
COc1ncc2cc3ccccc3nc2c1C#N	cell-free assay, competition with immobilised ligand	5 µM	98
CNC(=O)Nc1ccc2c(c1)[C@@]1(CC2)OC(=O)N(CC(=O)N(Cc2ccc(F)cc2)[C@@H](C)C(F)(F)F)C1=O	cell-free assay, competition with immobilised ligand	1 µM	100
CCN1CCN(Cc2ccc(C(=O)Nc3ccc(C)c(Oc4ccc5c(c4)CC(=O)N5)c3)cc2C(F)(F)F)CC1	binding, competition with immobilised ligand	1 µM	100
Cc1cnc(Nc2ccc(C(=O)N3CCC(N4CCCC4)CC3)cc2)nc1-c1cc2ccccc2s1	binding, competition with immobilised ligand	1 µM	90
COc1ccc2c(c1)O[C@@H](c1ccc(OC)c(OC)c1)C[C@H]2NC(=O)C1(c2ccc3c(c2)OC(F)(F)O3)CC1	cell-free assay, competition with immobilised ligand	1 µM	97
